From ChEMBL document CHEMBL4257511, “Effect of N-1 arylation of monastrol on kinesin Eg5 inhibition in glioma cell lines” (Medchemcomm, 2018) come the findings set out here.

Active and inactive are the calls of the source. The calls are words filed in the database; no cut-off is given here.

For series [1], the system named is U138-MG. Nature of the series: Antiproliferative activity against human U138MG cells assessed as reduction in cell viability at 100 uM after 24 hrs by MTS assay relative to control. In kind it is functional. The method, boiled down: (§1)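 Glioma cells grown in DMEM with penicillin/streptomycin and FBS (15% or 5%, by line), 37 °C, 5% CO2; seeded and grown to semi-confluence, then exposed 24 h to 5, 10, 25, 50 and 100 μM. MTS reagent added for 2 h; absorbance at 490 nm. Viability expressed as percent of untreated control (100%); means ± SD of three independent experiments.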

A further series has as its system C6 (Rattus norvegicus). Nature of the series: Cell cycle arrest in rat C6 cells assessed as accumulation at G2/M phase at 100 uM after 24 hrs by propidium iodide staining based flow cytometry relative to control.
In series [2] the test system is C6. As to the kind of experiment: Antiproliferative activity against rat C6 cells assessed as reduction in cell viability at 100 uM after 24 hrs by MTS assay relative to control. Type of series: functional. The method, boiled down:
as §1

Series [3] concerns C6. Nature of the series: Induction of apoptosis in rat C6 cells at 100 uM after 48 hrs by Annexin V/propidium iodide staining based flow cytometry. Type of series: functional, cell-based. An outline of the steps: (§2)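 After 48 h exposure (U138: 150 or 200 μM; C6: 50 or 100 μM), cells washed twice in cold PBS pH 7.4 and counted. 10^5 cells stained with FITC-annexin V and PI in binding buffer, 15 min at room temperature in the dark, then read by two-colour flow cytometry. Early apoptotic annexin+/PI−, late apoptotic annexin+/PI+, necrotic annexin−/PI+.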

The nature of series [4]: Toxicity in Caenorhabditis elegans N2 L1 larva assessed as mortality incubated for 30 mins on rotator and measured after 24 hrs. Type of series: organism-based. The following applies: in vivo. The method, boiled down: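 Wild-type N2 worms kept on NGM plates seeded with E. coli OP50 at 20 °C and synchronized to L1 by bleaching. L1 larvae (2.500 worms per dose) exposed acutely to five doses from 6.25 to 200 mM, 20 °C, 30 min with constant rotation. Washed three times in M9, plated on OP50-seeded NGM, survivors counted at 24 h. LC50 derived from dose–response curves.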

Series [5] deals with C6. As to the kind of experiment: Cell cycle arrest in rat C6 cells assessed as accumulation at G2/M phase at 100 uM after 24 hrs by propidium iodide staining based flow cytometry. In kind it is functional. An outline of the steps:
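Cells grown to semi-confluence, treated 24 h (U138: 150 or 200 μM; C6: 50 or 100 μM), washed twice in PBS pH 7.4, harvested and resuspended at 10^6 cells/ml in Tris-HCl pH 7.6, 3.5 mM trisodium citrate, 0.1% NP40, 100 μg/mL RNase, 50 μg/mL PI. After 15 min, sub-G1, G0/G1, S and G2/M fractions read by flow cytometry.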

For series [6], the system named is U138-MG. Nature of the series: Antiproliferative activity against human U138MG cells after 24 hrs by MTS assay. In kind it is functional, cell-based. The method, boiled down:
as §1

Series [7] relates to U138-MG. Nature of the series: Induction of apoptosis in human U138MG cells at 200 uM after 48 hrs by Annexin V/propidium iodide staining based flow cytometry. In kind it is functional, cell-based. An outline of the steps: as §2
The target in series [8] is T1, Kinesin-like protein KIF11 (Homo sapiens) (UniProt P52732).
T1 sequence (whole entry): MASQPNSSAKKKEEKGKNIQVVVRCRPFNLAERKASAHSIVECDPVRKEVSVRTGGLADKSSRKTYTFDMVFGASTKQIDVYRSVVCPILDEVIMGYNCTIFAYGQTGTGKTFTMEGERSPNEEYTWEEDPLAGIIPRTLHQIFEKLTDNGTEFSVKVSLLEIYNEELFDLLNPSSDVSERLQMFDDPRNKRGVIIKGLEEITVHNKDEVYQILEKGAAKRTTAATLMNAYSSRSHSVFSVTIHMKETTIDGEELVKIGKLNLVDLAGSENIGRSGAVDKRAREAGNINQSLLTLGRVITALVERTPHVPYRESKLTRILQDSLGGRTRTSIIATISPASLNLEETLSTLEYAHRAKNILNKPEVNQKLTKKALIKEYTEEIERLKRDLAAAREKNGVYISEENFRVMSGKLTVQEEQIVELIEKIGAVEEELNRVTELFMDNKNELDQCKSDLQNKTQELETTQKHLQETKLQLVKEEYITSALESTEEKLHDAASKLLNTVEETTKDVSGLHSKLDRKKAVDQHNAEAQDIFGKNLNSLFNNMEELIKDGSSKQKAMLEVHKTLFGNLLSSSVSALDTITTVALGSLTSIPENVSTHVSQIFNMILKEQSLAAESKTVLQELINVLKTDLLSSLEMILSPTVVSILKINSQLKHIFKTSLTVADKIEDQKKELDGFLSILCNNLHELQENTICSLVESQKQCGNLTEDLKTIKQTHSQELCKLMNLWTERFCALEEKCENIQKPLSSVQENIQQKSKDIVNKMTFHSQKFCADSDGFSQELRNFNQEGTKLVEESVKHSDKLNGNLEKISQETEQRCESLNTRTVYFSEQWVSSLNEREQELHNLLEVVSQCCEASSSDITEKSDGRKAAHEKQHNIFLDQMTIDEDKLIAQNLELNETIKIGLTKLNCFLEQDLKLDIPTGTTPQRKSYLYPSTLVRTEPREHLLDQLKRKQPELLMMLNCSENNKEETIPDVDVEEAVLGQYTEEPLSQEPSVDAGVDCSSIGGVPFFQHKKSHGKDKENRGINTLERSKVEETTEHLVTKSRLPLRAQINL
The following applies: 200 uM.

For series [9], the system named is C6. Nature of the series: Antiproliferative activity against rat C6 cells after 24 hrs by MTS assay. In kind it is functional, cell-based. The following applies: C6, 24 h. An outline of the steps:
as §1

Series [10] deals with T2, Kinesin family member 11 (Rattus norvegicus) (UniProt F1MAB8).
T2 sequence (whole entry): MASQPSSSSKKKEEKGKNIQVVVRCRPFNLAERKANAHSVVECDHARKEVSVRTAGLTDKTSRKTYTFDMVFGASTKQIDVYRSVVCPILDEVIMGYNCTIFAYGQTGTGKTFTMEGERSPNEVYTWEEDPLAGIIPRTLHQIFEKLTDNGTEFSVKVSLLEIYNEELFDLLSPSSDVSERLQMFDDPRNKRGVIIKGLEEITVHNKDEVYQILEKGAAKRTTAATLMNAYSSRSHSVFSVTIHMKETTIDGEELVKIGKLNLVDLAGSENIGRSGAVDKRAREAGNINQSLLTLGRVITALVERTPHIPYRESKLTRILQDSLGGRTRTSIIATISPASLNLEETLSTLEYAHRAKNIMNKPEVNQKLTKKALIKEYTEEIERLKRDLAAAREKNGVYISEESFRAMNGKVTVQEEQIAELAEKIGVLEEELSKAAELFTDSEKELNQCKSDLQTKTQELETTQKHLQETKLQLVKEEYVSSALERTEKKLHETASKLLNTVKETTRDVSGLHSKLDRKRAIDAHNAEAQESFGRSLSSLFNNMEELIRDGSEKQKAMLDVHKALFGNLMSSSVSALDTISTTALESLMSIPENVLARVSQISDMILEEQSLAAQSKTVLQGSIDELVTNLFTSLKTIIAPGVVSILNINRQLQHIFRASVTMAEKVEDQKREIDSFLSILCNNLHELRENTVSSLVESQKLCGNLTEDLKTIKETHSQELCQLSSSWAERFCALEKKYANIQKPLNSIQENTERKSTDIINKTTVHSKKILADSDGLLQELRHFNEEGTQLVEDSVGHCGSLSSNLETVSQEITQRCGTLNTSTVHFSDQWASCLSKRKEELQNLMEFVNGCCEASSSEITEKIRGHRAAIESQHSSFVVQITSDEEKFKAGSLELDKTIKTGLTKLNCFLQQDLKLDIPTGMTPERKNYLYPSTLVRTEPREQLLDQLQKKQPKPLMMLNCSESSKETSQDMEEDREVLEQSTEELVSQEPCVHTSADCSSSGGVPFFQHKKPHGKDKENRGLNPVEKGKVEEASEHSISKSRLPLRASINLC
Nature of the series: Inhibition of EG5 in rat C6 cells assessed as monopolar spindle formation at 100 uM after 24 hrs by Hoechst staining based immunofluorescence microscopic method. In kind it is cell-based. The method, boiled down: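 Glioma cells allowed to adhere 48 h, then treated 24 h (U138: 150 or 200 μM; C6: 50 or 100 μM). Fixed cells probed with rabbit anti-α-tubulin for 90 min, then FITC goat anti-rabbit for 1 h, with Hoechst nuclear counterstain. Monopolar spindles scored by confocal microscopy at 600×.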

In series [11] the test system is U138-MG. As to the kind of experiment: Induction of necrosis in human U138MG cells at 200 uM after 48 hrs by Annexin V/propidium iodide staining based flow cytometry. In kind it is functional, cell-based. The method, boiled down:
as §2

Take `CCOC(=O)C1=C(C)NC(=S)NC1c1cccc(O)c1` (configuration not stated) [MONASTROL]: the Activity in the series on U138-MG [1] turned out to be 20.8%; with C6 (Rattus norvegicus), 27.4%. In addition, the result with C6 [2], in the series on C6 [3], in the series with C6 [5], in the series with U138-MG [7] and in the series on U138-MG [11] was Active. Moreover, the LC50 at 24 h in series [4] turned out to be 80.1 mM. Moreover, the half-inhibitory concentration (IC50) with U138-MG [6] and with C6 [9] was greater than 0.2 mM each time. In addition, the inhibition entry in [8] and in [10] was “Active” each time.
